Assay results as given in ChEMBL document CHEMBL2440084, “Design and bio-evaluation of indole derivatives as potent Kv1.5 inhibitors” (Bioorg Med Chem, 2013).

Experiments:
[1] = biological target: T1, Potassium voltage-gated channel subfamily A member 5 (Homo sapiens, UniProt P22460); assay: Inhibition of human Kv1.5 channel expressed in HEK293 cells by whole cell patch clamp technique; assay type: cell-based
Outline: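 HEK 293 cells stably expressing hKv1.5 were grown at 37 °C with 10% FBS and 0.2 mg/mL geneticin, trypsinized and used the same day. Whole-cell I_Kur was evoked by 500-ms steps to +60 mV from -80 mV at 0.1 Hz, at 25 °C. Compound was applied ≥5 min after current stabilized. IC50 came from cell-by-cell Hill fits, ≥3 cells per concentration, mean ± SD, n = 3.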

HEK293 = assay: Selectivity ratio of IC50 for sodium channel in guinea pig ventricular myocytes to IC50 for human Kv1.5 channel expressed in HEK293 cells; assay type: cell-based
[2] = Inhibition of sodium channel in guinea pig ventricular myocytes by whole cell patch clamp technique; assay type: cell-based; settings: Cavia porcellus, Ventricular myocyte
Outline: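 Whole-cell I_Na was recorded in enzymatically isolated ventricular myocytes, using only quiescent, rod-shaped, striated cells, at 25 °C. Holding potential was -90 mV, with 30-ms pulses from -80 to +40 mV in 10-mV increments at 0.5 Hz. Compound was applied ≥5 min after current stabilized. IC50 came from cell-by-cell Hill fits, ≥3 cells per concentration, mean ± SD.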

[3] = biological target: Voltage-gated inwardly rectifying potassium channel KCNH2 (Homo sapiens, UniProt Q12809); assay: Inhibition of human ERG channel expressed in CHO cells by whole cell patch clamp technique; assay type: cell-based
Voltage-gated inwardly rectifying potassium channel KCNH2, sequence (Q12809 whole entry): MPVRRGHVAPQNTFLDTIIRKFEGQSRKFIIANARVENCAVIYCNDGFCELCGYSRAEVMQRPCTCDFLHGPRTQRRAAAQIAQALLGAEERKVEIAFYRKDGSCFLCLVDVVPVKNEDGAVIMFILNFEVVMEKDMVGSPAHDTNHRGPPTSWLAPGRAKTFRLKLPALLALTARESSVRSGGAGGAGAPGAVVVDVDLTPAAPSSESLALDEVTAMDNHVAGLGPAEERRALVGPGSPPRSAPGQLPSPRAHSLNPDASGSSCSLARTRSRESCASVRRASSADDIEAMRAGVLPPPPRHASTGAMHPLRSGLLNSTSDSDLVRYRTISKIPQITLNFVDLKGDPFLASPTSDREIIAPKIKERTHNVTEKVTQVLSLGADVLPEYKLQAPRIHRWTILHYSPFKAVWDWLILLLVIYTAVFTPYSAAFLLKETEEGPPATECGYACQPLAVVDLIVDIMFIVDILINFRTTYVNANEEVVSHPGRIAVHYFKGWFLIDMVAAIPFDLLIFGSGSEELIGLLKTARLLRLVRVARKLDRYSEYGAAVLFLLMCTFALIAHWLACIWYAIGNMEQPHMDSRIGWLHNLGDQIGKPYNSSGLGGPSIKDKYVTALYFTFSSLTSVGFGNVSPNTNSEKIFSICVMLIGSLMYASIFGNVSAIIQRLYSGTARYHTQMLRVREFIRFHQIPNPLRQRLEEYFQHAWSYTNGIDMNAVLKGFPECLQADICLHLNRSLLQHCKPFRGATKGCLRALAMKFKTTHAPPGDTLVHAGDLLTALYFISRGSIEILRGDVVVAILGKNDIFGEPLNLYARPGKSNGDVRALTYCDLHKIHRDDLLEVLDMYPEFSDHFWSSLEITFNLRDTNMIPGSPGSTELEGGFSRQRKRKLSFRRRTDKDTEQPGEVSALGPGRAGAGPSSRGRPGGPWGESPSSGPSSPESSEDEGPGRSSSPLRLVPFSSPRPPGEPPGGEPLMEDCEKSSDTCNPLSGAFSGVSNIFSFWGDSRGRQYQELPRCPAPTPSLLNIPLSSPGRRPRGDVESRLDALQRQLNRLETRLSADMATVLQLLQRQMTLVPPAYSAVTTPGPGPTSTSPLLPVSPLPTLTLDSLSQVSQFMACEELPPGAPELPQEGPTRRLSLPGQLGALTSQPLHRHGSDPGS

Homo sapiens = species on record: Homo sapiens; assay: Selectivity ratio of IC50 for human ERG channel to IC50 for human Kv1.5 channel
Rattus norvegicus = species on record: Rattus norvegicus; assay: Prolongation of atrial effective refractory period in left atrium of Sprague-Dawley rat heart after 10 mins; assay type: functional, tissue-based; settings: Cardiac atrium
Outline: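 Male SD rats (230 ± 30 g) were anesthetized with i.p. chloral hydrate. Left atrium and right ventricle were isolated into Krebs-Henseleit solution at pH 7.4, gassed with 95% O2/5% CO2. Compound was added cumulatively at 0.1, 1.0, 10 and 50 μmol/L, with 10 min equilibration each. ERP was recorded before and after compound. Values are mean ± SEM, n = 3, compared by Student's t test.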

[4] = Effect on ventricular effective refractory period in right ventricle of Sprague-Dawley rat heart at 0.1 to 50 umol/L after 10 mins
[5] = biological target: T1, Potassium voltage-gated channel subfamily A member 5; assay: Inhibition of human Kv1.5 channel expressed in HEK293 cells at 10 uM by whole cell patch clamp technique; assay type: cell-based

T1 sequence (P22460 whole entry): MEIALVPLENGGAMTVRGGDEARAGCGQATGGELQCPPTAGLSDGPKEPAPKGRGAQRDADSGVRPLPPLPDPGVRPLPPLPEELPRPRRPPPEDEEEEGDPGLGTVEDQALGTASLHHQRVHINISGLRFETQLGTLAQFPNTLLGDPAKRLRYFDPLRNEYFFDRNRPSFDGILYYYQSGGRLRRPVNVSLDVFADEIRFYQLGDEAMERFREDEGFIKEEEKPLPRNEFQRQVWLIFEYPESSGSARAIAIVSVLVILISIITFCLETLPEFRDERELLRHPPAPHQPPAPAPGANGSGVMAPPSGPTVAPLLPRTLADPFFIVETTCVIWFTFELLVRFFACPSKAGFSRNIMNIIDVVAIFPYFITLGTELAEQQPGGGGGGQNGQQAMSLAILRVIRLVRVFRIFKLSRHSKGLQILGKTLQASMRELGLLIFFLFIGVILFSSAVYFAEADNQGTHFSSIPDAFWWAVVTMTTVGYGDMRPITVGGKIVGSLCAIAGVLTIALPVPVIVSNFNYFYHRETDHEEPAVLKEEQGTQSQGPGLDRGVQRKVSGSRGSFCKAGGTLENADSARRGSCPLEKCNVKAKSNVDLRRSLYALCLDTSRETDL

Compound	IC50 [1] [µM]	inhibition [1]	further results
COc1ccc(NC(=O)Cn2cc(/C=N/NS(=O)(=O)c3ccc(C)cc3)c3ccccc32)cc1	16.9	Dose-dependent effect	
COC(=O)C(Cc1c[nH]c2ccccc12)NS(=O)(=O)c1ccc(OC(C)C)cc1 (stereo not drawn)	3.93	Dose-dependent effect	
COc1ccc2c(c1)c(/C=N/NS(=O)(=O)c1ccc(C)cc1)cn2CC(=O)Nc1ccc(F)cc1F	2.18	Dose-dependent effect	
COC(=O)C(Cc1c[nH]c2ccccc12)NS(=O)(=O)c1ccc(F)cc1 (stereo not drawn)	6.45	Dose-dependent effect	
Cc1ccc(S(=O)(=O)N/N=C/c2cn(CC(=O)Nc3ccccc3)c3ccccc23)cc1	0.81	Dose-dependent effect	Ratio IC50 (HEK293): 96.3; IC50 [2]: 78 µM; IC50 [3]: 43.6 µM; Ratio IC50 (Homo sapiens): 53.9
CCC(=O)Oc1ccc(NC(=O)Cn2cc(/C=N/NS(=O)(=O)c3ccc(C)cc3)c3ccccc32)cc1	2.14	Dose-dependent effect	
Cc1ccc(S(=O)(=O)N/N=C/c2cn(CC(=O)Nc3ccc(F)cc3F)c3ccccc23)cc1	0.25	Dose-dependent effect	Activity (Rattus norvegicus): Dose-dependent effect; Ratio IC50 (HEK293): 459; IC50 [2]: 115 µM; IC50 [3]: 43 µM; Activity [4]: Non-toxic; Ratio IC50 (Homo sapiens): 172
CCCCOc1ccc(S(=O)(=O)NC(Cc2c[nH]c3ccccc23)C(=O)O)cc1 (stereo not drawn)	65.4	Dose-dependent effect	
Cc1ccc(S(=O)(=O)NCCc2cn(CC(=O)Nc3ccc(Cl)cc3)c3ccccc23)cc1	12.9	Dose-dependent effect	
Cc1ccc(S(=O)(=O)N/N=C/c2cn(CC(=O)Nc3cc(C)ccc3C)c3ccccc23)cc1	1.77	Dose-dependent effect	
COc1ccc2c(c1)c(/C=N/NS(=O)(=O)c1ccc(C)cc1)cn2CC(=O)Nc1ccccc1	3.73	Dose-dependent effect	
COC(=O)C(Cc1c[nH]c2ccccc12)NS(=O)(=O)c1ccc(OC)cc1 (stereo not drawn)	5.45	Dose-dependent effect	
COC(=O)C(Cc1c[nH]c2ccccc12)NS(=O)(=O)c1ccc(C)cc1 (stereo not drawn)	4.72	Dose-dependent effect	
Cc1ccc(S(=O)(=O)N/N=C/c2cn(CC(=O)Nc3ccc(OC(F)(F)F)cc3)c3ccccc23)cc1	1.52	Dose-dependent effect	
COc1ccc(S(=O)(=O)NCCc2cn(CC(=O)Nc3ccc(Cl)cc3)c3ccccc23)cc1	3.14	Dose-dependent effect	
COC(=O)C(Cc1c[nH]c2ccccc12)NS(=O)(=O)c1ccc(OC2CCCC2)cc1 (stereo not drawn)	2.38	Dose-dependent effect	
COC(=O)C(Cc1c[nH]c2ccccc12)NS(=O)(=O)c1ccc(OCC(C)C)cc1 (stereo not drawn)	3.56	Dose-dependent effect	
CCCCOc1ccc(S(=O)(=O)NC(Cc2c[nH]c3ccccc23)C(=O)OC)cc1 (stereo not drawn)	8.37	Dose-dependent effect	inhibition [5]: 52%
COC(=O)C(Cc1c[nH]c2ccccc12)NS(=O)(=O)c1ccc(Br)cc1 (stereo not drawn)	2.25	Dose-dependent effect	
Cc1ccc(S(=O)(=O)N/N=C/c2cn(CC(=O)Nc3ccc(Cl)cc3)c3ccccc23)cc1	1.9	Dose-dependent effect	
CCCCOc1ccc(S(=O)(=O)NC(Cc2ccccc2)C(=O)OC)cc1 (stereo not drawn)	110	Dose-dependent effect	
Cc1ccc(S(=O)(=O)N/N=C/c2cn(CC(=O)Nc3ccccc3Cl)c3ccccc23)cc1	0.74	Dose-dependent effect	IC50 [3]: 18.7 µM; Ratio IC50 (Homo sapiens): 25.2
CCCCOc1ccc(S(=O)(=O)NCCc2cn(CC(=O)Nc3ccc(Cl)cc3)c3ccccc23)cc1	185	Dose-dependent effect	
CCCCOc1ccc(S(=O)(=O)NCCc2cn(CC(=O)Nc3ccc(OC)cc3)c3ccccc23)cc1	6.21	Dose-dependent effect	
Cc1ccc(S(=O)(=O)N/N=C/c2cn(CC(=O)Nc3ccc(C)c(C)c3)c3ccccc23)cc1	11.2	Dose-dependent effect	
CCCCOc1ccc(S(=O)(=O)NCCc2c[nH]c3ccccc23)cc1	9.95	Dose-dependent effect	IC50 [3]: 3.18 µM; Ratio IC50 (Homo sapiens): 0.32
COc1ccc2c(c1)c(/C=N/NS(=O)(=O)c1ccc(C)cc1)cn2CC(=O)Nc1ccc(Cl)cc1	0.51	Dose-dependent effect	Activity (Rattus norvegicus): Dose-dependent effect; Ratio IC50 (HEK293): 103; IC50 [2]: 52.6 µM; IC50 [3]: 418 µM; Activity [4]: Non-toxic; Ratio IC50 (Homo sapiens): 820
Cc1ccc(S(=O)(=O)N/N=C/c2cn(CC(=O)Nc3ccc(C)cc3C)c3ccccc23)cc1	24	Dose-dependent effect	
COc1ccc(NC(=O)Cn2cc(CCNS(=O)(=O)c3ccc(OC)cc3)c3ccccc32)cc1	1.72	Dose-dependent effect	IC50 [3]: 10.2 µM; Ratio IC50 (Homo sapiens): 5.95
COc1ccc(NC(=O)Cn2cc(CCNS(=O)(=O)c3ccc(C)cc3)c3ccccc32)cc1	38.7	Dose-dependent effect	
